Lmaj promast: Leishmania major promastigote growth inhibition | hit rate 9% among 200,000 | inhibition, % at 10 µM | AID 1063 | Leishmania major promastigotes, resazurin fluorescence viability; in the data active means inhibition above about 50%;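 further: promastigotes grown with compound for 44 hours at 28 °C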
T cruzi inh: T. cruzi replication inhibition; T. cruzi beta-gal in NIH3T3, luminescence, 90 h; inhibition, % (concentration not given with the values); hit rate 1.4% among 300,000; AID 1885;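 active means mean inhibition across valid replicates above about 55%, limit read from the data; inconclusive means mean below that limit but half or more replicates reach it; inactive means mean below it, under half of replicates reach it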;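 further: signal also drops with host cell toxicity which is not excluded here; 0% = plate median of DMSO wells and 100% = zero luminescence signal; higher percent means less beta-gal luminescence so fewer parasites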
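Read-out: Parasite load inhibition, % | Test system: Mouse NIH/3T3 fibroblasts infected with β-gal-expressing T. cruzi Tulahuen C4 | Amount: 5,000 cells/well | Medium: DMEM, 2% fetal bovine serum | Signal: GalScreen β-gal luminescence, detergent lysis, 60 min | Timing: 3 h attach, ≥90 h co-culture | Also added: Tulahuen C4 trypomastigotes, 5000/well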
DTT redox prof: compounds producing H2O2 with reducing agent – biochemical, NIH compound library profiling, artefact control for MLSCN library redox annotation, primary screen | activation, % at 10 µM | DTT-dependent redox cycling H2O2, phenol red/HRP absorbance; 100% = 100 µM peroxide control, 0% = buffer | hit rate 0.03% among 200,000 | AID 878;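 active means activation of at least 50% relative to the plate's high and low controls in the primary single-dose screen; inactive means activation below 50%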;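 further: compound incubated with DTT at 0.8 mM final as the reducing agent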
Lipid droplet: hepatic lipid droplet formation modulation; AML12 mouse hepatocytes, oleate lipid droplets, BODIPY imaging; inhibition, % at 6.5 µM; hit rate 0.4% among 240,000;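 active means lipid droplet intensity inhibited by at least 50%, with more than 500 cells counted; inconclusive means wells with under 300 cells, treated as cytotoxic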
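Material – mouse AML12 hepatocyte cell line, fixed after treatment · Compound dosing – one dose, 6.5 µM compound · Times – compound with oleate, overnight · Measured by – Image-based BODIPY and DAPI two-channel analysis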
MPTP inh: permeability transition pore inhibition | isolated mouse mitochondria, Ca2+ swelling absorbance, 30 min | inhibition, % at 10 µM | hit rate 1.4% among 360,000 | AID 602449;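 active means inhibition of 50% or more, scaled per plate between neutral and stimulator controls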;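 further: 0% = DMSO wells given calcium and 100% = 1 mM EGTA wells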
An asterisk follows results filed as active; ? = inconclusive; / = no result given. Many of the other results were omitted from the sample, so hits are more common in it than they were.

SMILES	Lmaj promast	T cruzi inh	DTT redox prof	Lipid droplet	MPTP inh
O=c1c2ccccc2n(Cc2cccc(F)c2)c(=O)n1C1CCCC1	64*	13	-1	-7	2
N#Cc1ccc(/C=C/C(=O)c2ccco2)cc1	31	-11	0	-6	-1
CCN1CCN(CC(O)COC(c2ccccc2)c2ccccc2)CC1 (stereo unspecified)	0	6	0	-8	0
CCN1CCN(CC(O)COc2ccc(C(C)=O)cc2)CC1 (stereo unspecified)	8	8	-1	/	-2
CCCOc1ccc([N+](=O)[O-])cc1C1NC(=S)NC(c2ccccc2)=C1C(=O)OCC (stereo unspecified)	100*	43	17	/	-1
CCCN(c1ccccc1C(=O)O)S(=O)(=O)c1ccc2c(c1)n(C)c(=O)n2C	/	-11	/	/	0
Cc1cc(NC(=O)CSc2cn(CC(=O)N(C(C)C)C(C)C)c3ccccc23)no1	/	1	/	-6	-1
Cc1cc(Cl)c(OCCCCN2CCOCC2)c(Br)c1	98*	8	0	-24	-2
c1ccc(C2CCC3(CC2)Oc2ccccc2C2CC(c4cccnc4)=NN23)cc1 (stereo unspecified)	89*	1	0	-1	/
Cc1cccc(Nc2nc(N3CCOCC3)nc(N3CCOCC3)n2)c1	/	56*	/	25	-1
Cc1ccccc1OCCCN1CCCC1	41	8	0	/	1
CCOc1ccc(NC(=O)CN(C)S(=O)(=O)c2ccc3c(c2)CCC(=O)N3)cc1	/	-1	/	6	0
COc1ccc(CNC(=O)CNC(=O)c2ccc(C(C)(C)C)cc2)cc1OC	/	1	/	-4	0
CC1CCC/C(=N/Nc2nc3ccccc3s2)C1 (stereo unspecified)	52*	20	-3	18	-1
COc1ccc(-n2c(-c3ccc(Br)cc3)c[n+]3c2CCC3)cc1	100*	41	0	1	0
O=C1c2ccccc2C(=O)C1c1ccc(Br)cc1	/	4	/	-18	0
O=C1CN(C(=O)CSc2nnnn2C2CC2)c2ccccc2N1	/	/	/	/	-1
CCC1(C)Cc2nc3[nH]c(=S)n(-c4ccccc4)c(=O)c3cc2CO1 (stereo unspecified)	56*	6	0	-3	0
Cc1[nH]n(-c2ccccc2)c(=O)c1C=Nc1cccc2cccnc12	64*	7	0	-4	-15
O=C1NC[C@H](CCCCN2C[C@H](Cc3ccc(O)cc3)N(CCc3ccccc3)C(=O)C2=O)N(CC2CCCCC2)C1=O	/	/	/	/	0
CCN1CCN(c2cc(C)c3cc(NC(=S)N4CCOCC4)ccc3n2)CC1	22	6	-3	8	2
CCOC(=O)N1CCC(N2CCN(S(=O)(=O)c3ccc(Cl)cc3)CC2)CC1	95*	16	0	3	3
CCCCNc1c(-c2ccc(OC)c(SC(C)CC)c2)nc2ccc(Cl)cn12 (stereo unspecified)	/	/	/	/	1
CN(c1ccccc1)S(=O)(=O)c1cccc(NC(=O)c2cncc(Br)c2)c1	/	7	/	0	36
CC(C)(C)C(=O)Cn1ncc(N2CCOCC2)c(Cl)c1=O	/	-16	/	/	-1
SMILES	Lmaj promast	T cruzi inh	DTT redox prof	Lipid droplet	MPTP inh
CCN(CC)CCN(C(=O)CCS(=O)(=O)c1ccccc1)c1nc2cc(C)cc(C)c2s1	/	72*	/	-2	1
O=C(OCc1nc2ccc(Cl)cc2n1CCO)c1ccccc1C(=O)c1ccccc1	60*	-5	0	-12	0
COc1ccc(Nc2nc(N)nc(CN3CCC(Cc4ccccc4)CC3)n2)cc1	87*	-17	0	-9	10
O=C1CC(N2CCN(Cc3ccc4c(c3)OCO4)CC2)C(=O)N1c1cccc(Cl)c1 (stereo unspecified)	1	-28	0	-3	-1
Brc1ccccc1OCCN1CCOCC1	/	-12	/	-3	-2
Cc1ccccc1C1c2[nH]c3ccccc3c2CCN1Cc1cccn1-c1ncccn1 (stereo unspecified)	/	55*	/	-18	3
COC(=O)C1=CN(Cc2ccc(F)cc2)C=C(C(=O)OC)C1c1ccc(O)c(OC)c1	/	3	/	-22	1
O=C(Cn1cnc2ccccc2c1=O)c1ccc(OC(F)F)cc1	/	-11	/	-3	0
Cc1ccc2c(c1)N(CC(=O)N1CCCCC1c1cccnc1)C(=O)CO2 (stereo unspecified)	77*	61*	4	2	-3
CCCOC(=O)c1cc(-c2ccc(C=O)o2)ccc1Cl	64*	-22	0	4	0
CN1/C(=C\C(=O)c2ccco2)C(C)(C)c2ccccc21	83*	31	0	/	3
CC1CN(C(=O)/C=C/c2ccc([N+](=O)[O-])s2)CC(C)O1 (stereo unspecified)	82*	-4	0	-2	3
O=C(Nc1nnc(COc2ccc(Cl)cc2)s1)c1ccc([N+](=O)[O-])cc1	-5	1	1	/	0
COCCNC(=O)C1CCCN(C(=O)c2cccnc2Oc2ccccc2)CC1 (stereo unspecified)	/	/	/	/	0
CC1(C)Cc2c(C#N)c(N3CCN(C(=O)c4ccco4)CC3)nc(Cc3ccccc3)c2CO1	90*	5	-1	/	-1
CC(=O)NCCCc1nc2ccccc2n1Cc1ccccc1F	/	-8	/	-8	4
CC/C(C)=N/Nc1cccc([N+](=O)[O-])c1	96*	14	1	7	3
CC(C)(C)c1ccc(OCC(=O)NCc2ccco2)cc1	71*	-14	0	/	3
COc1ccccc1OCCC(=O)OCC(=O)NC(C)c1ccccc1 (stereo unspecified)	-4	-11	0	-39	1
CCCOCc1ccc(O)c2ncccc12	/	57*	/	-1	0
COc1ccc(CCC(=O)N2CCN(C3CCCCC3)CC2)cc1	56*	62*	1	-1	2
Cc1ccccc1CC(=O)N1CCOCC1	/	0	/	3	-2
COc1ccc(CCNC(=O)C2(C)CCC(=O)N2Cc2ccc(C)cc2)cc1OC (stereo unspecified)	/	2	/	-5	-1
Cc1ccc(C)c(SCC(=O)N(C)C2CCS(=O)(=O)C2)c1 (stereo unspecified)	/	/	/	/	1
Nc1nn(S(=O)(=O)c2ccccc2)cc1-c1cccc([N+](=O)[O-])c1	3	57*	-1	-17	0
SMILES	Lmaj promast	T cruzi inh	DTT redox prof	Lipid droplet	MPTP inh
COc1ccc(S(=O)(=O)N2CCc3ccccc32)cc1OC	/	-1	/	0	-1
COC(=O)Cn1cnc2c(Cl)nc(F)nc21	/	/	/	/	-1
Cc1ccc(C(=O)N2CCCCC2)cc1S(=O)(=O)N1CCCC1	/	-7	/	20	-1
Cc1ccccc1N1C(=O)C(Oc2ccc(Cl)cc2)C1CNCCCOC(C)C (stereo unspecified)	93*	17	0	-19	1
Cc1[nH]c2ccccc2c1C(c1ccncc1)N1CCN(c2ccc(F)cc2)CC1 (stereo unspecified)	99*	7	/	-5	0
COC(=O)Cn1c2ccc(OC)cc2c2nc(C)sc21	/	8	/	2	2

Bioassay records (PubChem)
